Experimental findings from ChEMBL document CHEMBL3856249 (J Med Chem, 2016) are described below.

For orientation: Tmax means the time from dosing to the highest level. Usually bioavailability stands for dose-corrected exposure relative to a reference, in per cent. The term pKa denotes the negative logarithm of the acid dissociation constant. Read a low pKa as a group that gives up its proton readily. As usually defined, the logP is the decadic logarithm of the partition coefficient of the neutral form, usually between octanol and water. What is called Cmax is the highest concentration seen after dosing. What is called AUC(0-inf) is the area under the concentration-time curve extrapolated to infinity. A low value points to low exposure. A word on the Papp: it is the rate of passage across a membrane or cell layer, normalised by area and donor concentration.

Data set [1] in a line: Tmax in Beagle dog at 1 mg/kg, iv or 5 mg/kg, po. The following applies: in vivo. It is filed as ADME, organism-based, Canis lupus familiaris. The procedure, abridged: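 Male Beagle dogs given 5 mg/kg orally and 1 mg/kg intravenously, formulated in 20% HP-β-CD + HCl solution at pH 4. Tmax reported as mean ± SD of three animals.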
Data set [2] is described as follows: Metabolic stability in human liver microsomes assessed as compound metabolized at 5 uM measured after 15 mins. It is filed as ADME. The note with it: read-out: Drug metabolism. In a few lines:
(§1)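 Human or rat liver microsomes incubated with compound at 5 μM for 15 min; read-out is % of parent metabolized; means of at least two experiments.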
In general terms: Liver microsomes are a subcellular fraction often used to study metabolism.

Data set [3] can be described thus: Metabolic stability in rat liver microsomes assessed as compound metabolized at 5 uM measured after 15 mins. It is filed as ADME. The note with it: read-out: Drug metabolism. In a few lines:
as §1

Data set [4] can be described thus: Oral bioavailability in Beagle dog at 5 mg/kg. It is filed as ADME, organism-based, Canis lupus familiaris. The following applies: in vivo. The procedure, abridged: (§2)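 Male Beagle dogs, 1 mg/kg i.v. and 5 mg/kg p.o., vehicle 20% HP-β-CD + HCl solution at pH 4; values are individual animals (two dogs) or mean of three animals ± SD.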
Data set [5] is described as follows: Ratio of drug level in brain to plasma of Swiss mouse at 10 mg/kg, sc measured after 1 hr. The following applies: brain and plasma, read-out: BPR. It is filed as ADME, organism-based. The procedure, abridged:
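Swiss mice, single 10 mg/kg s.c. dose in 20% HP-β-CD + HCl solution at pH 4; brain/plasma ratio taken 1 h post-dose.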

Data set [6] can be described thus: Dissociation constant, pKa of the compound. It counts as physicochemical.
Data set [7] in a line: Lipophilicity, log P of the compound. It is filed as physicochemical. The note with it: octanol/water.
Data set [8] is described as follows: Tmax in Sprague-Dawley rat at […], iv or 10 mg/kg, po. It counts as ADME, organism-based. The note with it: in vivo.
The nature of data set [9]: Cmax in Beagle dog at 1 mg/kg, iv or 5 mg/kg, po. It counts as ADME, organism-based, Canis lupus familiaris. The note with it: in vivo. The procedure, abridged:
as §2

The nature of data set [10]: AUC (0 to infinity) in Sprague-Dawley rat at […], iv or 10 mg/kg, po. It counts as ADME, organism-based. The note with it: in vivo.
A short description of data set [11]: Clearance in Sprague-Dawley rat at […], iv or 10 mg/kg, po. It counts as ADME, organism-based. The note with it: in vivo.
The nature of data set [12]: Half life in Beagle dog at 1 mg/kg, iv or 5 mg/kg, po. It counts as ADME, organism-based, Canis lupus familiaris. The following applies: in vivo. The procedure, abridged:
as §2

Data set [13] is described as follows: Oral bioavailability in Sprague-Dawley rat at 10 mg/kg. It counts as ADME, organism-based. The note with it: in vivo.
A short description of data set [14]: Elimination half life in Sprague-Dawley rat at […], iv or 10 mg/kg, po. It counts as ADME, organism-based. The following applies: in vivo, read-out: beta t1/2 (converted).
Data set [15] is described as follows: AUC (0 to infinity) in Beagle dog at 1 mg/kg, iv or 5 mg/kg, po. It is filed as ADME, organism-based, Canis lupus familiaris. The note with it: in vivo. In a few lines:
as §2

Data set [16] can be described thus: Clearance in Beagle dog at 1 mg/kg, iv or 5 mg/kg, po. The following applies: in vivo. It counts as ADME, organism-based, Canis lupus familiaris. In a few lines: as §2
The nature of data set [17]: Apparent permeability across apical to basolateral side over basolateral to apical side in pig LLC-PK1 cells at 1 uM measured after 120 mins. It counts as ADME, cell-based, Sus scrofa.
The nature of data set [18]: Cmax in Sprague-Dawley rat at […], iv or 10 mg/kg, po. The note with it: in vivo. It is filed as ADME, organism-based.

As for `CCCCn1ccc(N2CCC(c3ccccc3)CC2)c(Cl)c1=O` [JNJ-40411813], the Tmax in data set [1] and in data set [8] was 30 min throughout. Also, the metabolised at […], 5 µM came out at 23% in data set [2] and 53% in data set [3]. The bioavailability in data set [4] was 20%. Besides, the Kp at 1 h in data set [5] is 1. Besides, the pKa in [6] was < 2. In data set [7], this compound had a logP of 4.6. The highest level in [9] (Cmax) was 373 ng/mL.

As for `Fc1ccc([C@H]2CC[C@@H](NCc3ccn4c(CC5CC5)nnc4c3C(F)(F)F)CC2)c(F)c1`, the values for the metabolised at […], 5 µM in [2] and in data set [3] were 81% and 84%, respectively.

For the compound `Fc1ccc(N2CCN(Cc3ccn4c(CC5CC5)nnc4c3C(F)(F)F)CC2)c(F)c1`, the AUC(0-inf) in data set [10] was 11300 ng·h/mL; in [15], 3960 to 9860 ng·h/mL. For the same compound, the Tmax in [1] turned out to be 30 min; in [8], 300 min. Besides, the figures for the clearance in data set [11] and in [16] were 16 mL/min/kg and 4 to 6 mL/min/kg, respectively. Moreover, the results for the half-life in data set [12] and in [14] were 420 to 540 min and 180 min, respectively. For the same compound, the bioavailability was 100% in data set [13] and 18 to 44% in data set [4]. For the same compound, the metabolised at […], 5 µM in data set [2] was determined as 7%; in [3] it was 29%. The Kp at 1 h in [5] turned out to be 2.1. Besides, the apparent permeability coefficient (Papp) at 2 h, 1 µM in [17] turned out to be 22 ×10⁻⁶ cm/s. Also, the pKa in data set [6] came to 5. In data set [7], this compound displayed a logP of 4.2. Further, the Cmax in data set [9] is 459 to 1400 ng/mL; in [18] it was 980 ng/mL.

As for `Fc1ccc(OC2CCN(Cc3ccn4c(CC5CC5)nnc4c3C(F)(F)F)CC2)c(F)c1`, the results for the metabolised at […], 5 µM in [2] and in data set [3] were 25% and 57%, respectively.

For the compound `FC(F)(F)c1c(CN2CCC(c3ccccc3Cl)CC2)ccn2c(CC3CC3)nnc12`, the metabolised at […], 5 µM came to 13% in data set [2] and 90% in [3].

On to `Fc1ccc([C@H]2CC[C@H](NCc3ccn4c(CC5CC5)nnc4c3C(F)(F)F)CC2)c(F)c1`, for which the results for the metabolised at […], 5 µM in [2] and in data set [3] were 33% and 34%, respectively.

Take `Fc1ccccc1C1CCN(Cc2ccn3c(CC4CC4)nnc3c2C(F)(F)F)CC1`: the metabolised at […], 5 µM in [2] was 8%; in data set [3], 85%.

For the compound `FC(F)(F)c1c(CN2CCC(c3ccccc3)(C(F)(F)F)CC2)ccn2c(CC3CC3)nnc12`, the results for the metabolised at […], 5 µM in data set [2] and in data set [3] were 35% and 98%, respectively.

For the compound `Fc1ccc(COC2CCN(Cc3ccn4c(CC5CC5)nnc4c3C(F)(F)F)CC2)c(F)c1`, the metabolised at […], 5 µM in data set [2] is 67%; in data set [3], 96%.

Regarding `Fc1cccc(F)c1N1CCN(Cc2ccn3c(CC4CC4)nnc3c2C(F)(F)F)CC1`, the metabolised at […], 5 µM in data set [2] amounted to 55%; in data set [3], 99%.

As for `FC(F)(F)c1c(N2CCC(c3ccccc3)CC2)ccn2c(CC3CC3)nnc12`, the Tmax in data set [1] turned out to be 30 min. For the same compound, the clearance in [11] was 31 to 37 mL/min/kg. Besides, in data set [12], the half-life lay in the range of 66 to 108 min. This compound gave an area under the curve AUC(0-inf) in data set [15] of 531 to 957 ng·h/mL. For the same compound, in data set [3], the metabolised at […], 5 µM was found to be 25%. In [4], this compound registered a bioavailability of 18 to 33%. Besides, the Kp at 1 h in data set [5] came to 1.4. Besides, in data set [17], the Papp at 2 h, 1 µM stood at 12 ×10⁻⁶ cm/s. In data set [7], this compound came in with a logP of 4.4. In addition, in data set [9], the Cmax is 218 to 472 ng/mL.

`FC(F)(F)c1c(CN2CCN(c3ccc(Cl)cc3Cl)CC2)ccn2c(CC3CC3)nnc12`: the metabolised at […], 5 µM in data set [2] was 1%; in data set [3] it was 9%.

With `Fc1ccc(C2CCN(Cc3ccn4c(CC5CC5)nnc4c3C(F)(F)F)CC2)c(F)c1`, the metabolised at […], 5 µM amounted to 6% in [2] and 9% in data set [3].

With `FC(F)(F)c1c(CN2CCCC(c3ccccc3)C2)ccn2c(CC3CC3)nnc12` (centres undefined), the metabolised at […], 5 µM was 51% in data set [2] and 98% in [3].

Turning to `FC(F)(F)c1c(CN2CCC(F)(c3ccccc3)CC2)ccn2c(CC3CC3)nnc12`, the metabolised at […], 5 µM in [2] is 24%; in data set [3], 78%.

With `Fc1ccc(N2CCCN(Cc3ccn4c(CC5CC5)nnc4c3C(F)(F)F)CC2)c(F)c1`, the metabolised at […], 5 µM in data set [2] was 91%; in [3], 99%.

As for `CC1(c2ccccc2)CCCN(Cc2ccn3c(CC4CC4)nnc3c2C(F)(F)F)C1` (centres undefined), the results for the metabolised at […], 5 µM in [2] and in data set [3] were 97% and 99%, respectively.

With `Fc1cccc(F)c1C1CCN(Cc2ccn3c(CC4CC4)nnc3c2C(F)(F)F)CC1`, the metabolised at […], 5 µM in [2] came out at 5%; in data set [3], 75%.

Turning to `COC1(c2ccccc2)CCN(Cc2ccn3c(CC4CC4)nnc3c2C(F)(F)F)CC1`, the metabolised at […], 5 µM in data set [2] amounted to 69%; in data set [3] it was 98%.
